Converted amounts (≈) assume the structure as drawn.
How the values were obtained:
Format in all cases: functional
Talaromyces funiculosus = test: Antifungal activity against Penicillium funiculosum FNSST 3724 assessed as diameter of zone of inhibition at 250 ug/disc after 72 hrs by disc diffusion method; settings: FNSST 3724, 72 h, read-out: DIZ
Outline: (§1)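 Fungi were grown overnight at 30 °C in Sabouraud dextrose broth to 10^4 cfu/mL, and 100 µL was spread on Sabouraud dextrose agar. 6 mm discs carried 250 µg (25 µL of a 10 mg/mL stock in 96% ethanol), with ethanol as the negative control. Incubation was at 30 °C for 48 h (yeast) or 72 h (molds). Zone diameter was read including the disc, in triplicate, mean ± SE.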

Aeromonas hydrophila [1] = test: Antibacterial activity against Aeromonas hydrophila FNSST 014 assessed as diameter of zone of inhibition at 250 ug/disc after 24 hrs by disc diffusion method; settings: FNSST 014, 24 h, read-out: DIZ
Outline: (§2)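 Bacteria were grown overnight at 37 °C in TSB to about 10^6 cfu/mL, and 100 µL was spread on Mueller Hinton agar. Sterile 6 mm discs were each loaded with 25 µL of a 10 mg/mL stock in 96% ethanol, giving 250 µg/disc. Ethanol served as the negative control. Plates were incubated 24 h at 37 °C. Inhibition zone diameter was measured including the disc, in triplicate, as mean ± SE.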

Staphylococcus aureus [2] = test: Antibacterial activity against Staphylococcus aureus ATCC 25923 after 18 to 24 hrs by two-fold broth microdilution assay
Outline: (§3)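 CLSI two-fold broth microdilution was used. Compounds were dissolved in DMSO, brought to 10 mg/mL in medium, then serially diluted in Mueller Hinton broth over 400–0.09 µg/mL. Overnight MHB cultures were diluted to 10^6 CFU/mL, and 10 µL was added per well. Plates were incubated 18–24 h at 37 °C, then 0.2 mg/mL INT was added for 30 min at 37 °C. MIC was the lowest concentration with no visible growth or pink colour, triplicate.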

Escherichia coli [3] = test: Antibacterial activity against Escherichia coli FNSST 982 after 18 to 24 hrs by two-fold broth microdilution assay; outline: as §3
Bacillus cereus [4] = test: Antibacterial activity against Bacillus cereus ATCC 11778 after 18 to 24 hrs by two-fold broth microdilution assay; outline: as §3
Clostridium perfringens [5] = test: Antibacterial activity against Clostridium perfringens FNSST 4999 assessed as diameter of zone of inhibition at 250 ug/disc after 24 hrs by disc diffusion method; settings: FNSST 4999, 24 h, read-out: DIZ
Outline: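 Disc diffusion per CLSI: 100 µL of 10^6 cfu/mL bacterial suspension spread on Mueller Hinton agar. 6 mm discs loaded with 25 µL of 10 mg/mL compound stock in 96% ethanol (250 µg/disc); ethanol as negative control. Incubated 24 h at 37 °C. Inhibition zone diameter measured in mm including the disc, triplicate, reported as mean ± SE.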

Candida albicans = test: Antifungal activity against Candida albicans ATCC 10231 assessed as diameter of zone of inhibition at 250 ug/disc after 48 hrs by disc diffusion method; settings: ATCC 10231, 48 h, read-out: DIZ; outline: as §1
Aspergillus fumigatus = test: Antifungal activity against Aspergillus fumigatus FNSST 3833 assessed as diameter of zone of inhibition at 250 ug/disc after 72 hrs by disc diffusion method; settings: FNSST 3833, 72 h, read-out: DIZ; outline: as §1
Clostridium perfringens [6] = test: Antibacterial activity against Clostridium perfringens FNSST 4999 after 18 to 24 hrs by two-fold broth microdilution assay
Outline: (§4)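 CLSI two-fold broth microdilution. Compounds dissolved in DMSO, 10 mg/mL stock, serially diluted to 400–0.09 µg/mL in Mueller Hinton broth. Wells inoculated with 10^6 CFU/mL bacteria and incubated 18–24 h at 37 °C. 0.2 mg/mL INT added for 30 min. MIC taken as the lowest concentration with no visible growth or pink colour. Triplicate.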

Klebsiella pneumoniae [7] = test: Antibacterial activity against Klebsiella pneumoniae FNSST 011 after 18 to 24 hrs by two-fold broth microdilution assay; outline: as §3
Enterococcus faecalis [8] = test: Antibacterial activity against Enterococcus faecalis ATCC 29212 after 18 to 24 hrs by two-fold broth microdilution assay; outline: as §3
Aeromonas hydrophila [9] = test: Antibacterial activity against Aeromonas hydrophila FNSST 014 after 18 to 24 hrs by two-fold broth microdilution assay; outline: as §3
Staphylococcus aureus [10] = test: Antibacterial activity against Staphylococcus aureus ATCC 25923 assessed as diameter of zone of inhibition at 250 ug/disc after 24 hrs by disc diffusion method; settings: ATCC 25923, 24 h, read-out: DIZ; outline: as §2
Pseudomonas aeruginosa [11] = test: Antibacterial activity against Pseudomonas aeruginosa FNSST 982 assessed as diameter of zone of inhibition at 250 ug/disc after 24 hrs by disc diffusion method; settings: FNSST 982, 24 h, read-out: DIZ; outline: as §2
Enterococcus faecalis [12] = test: Antibacterial activity against Enterococcus faecalis ATCC 29212 assessed as diameter of zone of inhibition at 250 ug/disc after 24 hrs by disc diffusion method; settings: ATCC 29212, 24 h, read-out: DIZ; outline: as §2
Pseudomonas aeruginosa [13] = test: Antibacterial activity against Pseudomonas aeruginosa FNSST 982 after 18 to 24 hrs by two-fold broth microdilution assay; outline: as §3
Escherichia coli [14] = test: Antibacterial activity against Escherichia coli FNSST 982 assessed as diameter of zone of inhibition at 250 ug/disc after 24 hrs by disc diffusion method; settings: FNSST 982, 24 h, read-out: DIZ; outline: as §2
Bacillus cereus [15] = test: Antibacterial activity against Bacillus cereus ATCC 11778 assessed as diameter of zone of inhibition at 250 ug/disc after 24 hrs by disc diffusion method; settings: ATCC 11778, 24 h, read-out: DIZ; outline: as §2
Klebsiella pneumoniae [16] = test: Antibacterial activity against Klebsiella pneumoniae FNSST 011 assessed as diameter of zone of inhibition at 250 ug/disc after 24 hrs by disc diffusion method; settings: FNSST 011, 24 h, read-out: DIZ; outline: as §2
Enterobacter cloacae [17] = test: Antibacterial activity against CTX-15 expressing Enterobacter cloacae isolate 51 after 18 to 24 hrs by two-fold broth microdilution assay
Kluyvera intermedia = test: Antibacterial activity against TEM-1/SHV-12/[…] expressing Enterobacter intermedius isolate 243 after 18 to 24 hrs by two-fold broth microdilution assay; outline: as §3
[18] = test system: Stenotrophomonas maltophilia; test: Antibacterial activity against […] expressing Stenotrophomonas maltophilia isolate 125 after 18 to 24 hrs by two-fold broth microdilution assay; outline: as §3
Aeromonas caviae [19] = test: Antibacterial activity against TEM-1/CTX-M-15 expressing Aeromonas caviae isolate 260 after 18 to 24 hrs by two-fold broth microdilution assay; outline: as §3
Aeromonas hydrophila [20] = test: Antibacterial activity against TEM-1/SHV-12 expressing Aeromonas hydrophila isolate 268 after 18 to 24 hrs by two-fold broth microdilution assay; outline: as §3
Acinetobacter baumannii = test: Antibacterial activity against SIM-1 expressing Acinetobacter baumannii isolate 170 after 18 to 24 hrs by two-fold broth microdilution assay; outline: as §4
Aeromonas caviae [21] = test: Antibacterial activity against […] expressing Aeromonas caviae isolate 258 after 18 to 24 hrs by two-fold broth microdilution assay; outline: as §3
Escherichia coli [22] = test: Antibacterial activity against […] expressing Escherichia coli isolate 235 after 18 to 24 hrs by two-fold broth microdilution assay; outline: as §4
Pseudomonas aeruginosa [23] = test: Antibacterial activity against GIM-1 expressing Pseudomonas aeruginosa isolate 197 after 18 to 24 hrs by two-fold broth microdilution assay; outline: as §3
Enterobacter cloacae [24] = test: Antibacterial activity against TEM-1/CTX-M-15 expressing Enterobacter cloacae isolate 62 after 18 to 24 hrs by two-fold broth microdilution assay
Enterobacter cloacae [25] = test: Antibacterial activity against TEM-1/SHV-12 expressing Enterobacter cloacae isolate 306 after 18 to 24 hrs by two-fold broth microdilution assay
Klebsiella pneumoniae [26] = test: Antibacterial activity against TEM-1/SHV-12 expressing Klebsiella pneumoniae isolate 303 after 18 to 24 hrs by two-fold broth microdilution assay; outline: as §3
Escherichia coli [27] = test: Antibacterial activity against TEM-1/SHV-12 expressing Escherichia coli isolate 237 after 18 to 24 hrs by two-fold broth microdilution assay; outline: as §4
Escherichia coli [28] = test: Antibacterial activity against […] expressing Escherichia coli isolate 4024 after 18 to 24 hrs by two-fold broth microdilution assay; outline: as §4

SMILES	zone of inhibition at 250 µg/disc (Talaromyces funiculosus)	zone of inhibition at 250 µg/disc (Aeromonas hydrophila [1])	MIC (Staphylococcus aureus [2])	MIC (Escherichia coli [3])	MIC (Bacillus cereus [4])	zone of inhibition at 250 µg/disc (Clostridium perfringens [5])	zone of inhibition at 250 µg/disc (Candida albicans)	zone of inhibition at 250 µg/disc (Aspergillus fumigatus)	MIC (Clostridium perfringens [6])	MIC (Klebsiella pneumoniae [7])	MIC (Enterococcus faecalis [8])	MIC (Aeromonas hydrophila [9])	zone of inhibition at 250 µg/disc (Staphylococcus aureus [10])	zone of inhibition at 250 µg/disc (Pseudomonas aeruginosa [11])	zone of inhibition at 250 µg/disc (Enterococcus faecalis [12])	MIC (Pseudomonas aeruginosa [13])	zone of inhibition at 250 µg/disc (Escherichia coli [14])	zone of inhibition at 250 µg/disc (Bacillus cereus [15])	zone of inhibition at 250 µg/disc (Klebsiella pneumoniae [16])	MIC (Kluyvera intermedia)	other results
O/N=C/c1nccn1-c1ccc(F)cc1	18.6 mm	15.3 mm	100 µg/mL (≈ 487 µM)	25 µg/mL (≈ 122 µM)	50 µg/mL (≈ 244 µM)	8.6 mm	18.9 mm	15 mm	100 µg/mL (≈ 487 µM)	100 µg/mL (≈ 487 µM)	25 µg/mL (≈ 122 µM)	25 µg/mL (≈ 122 µM)	12.4 mm	9.8 mm	12.2 mm	50 µg/mL (≈ 244 µM)	14.8 mm	14 mm	10.3 mm		
O/N=C/c1n(Cc2ccccc2)cc[n+]1Cc1ccccc1.[Br-]	17.6 mm	17.1 mm	12.5 µg/mL	100 µg/mL	75 µg/mL	18.3 mm	20.9 mm	20.9 mm	25 µg/mL	42 µg/mL	12.5 µg/mL	50 µg/mL	14.2 mm	12.4 mm	17.1 mm	62.5 µg/mL	14.2 mm	15.5 mm	18.6 mm		
C[C@@H](O)[C@H]1C(=O)N2C(C(=O)O)=C(SCCNC=N)C[C@H]12 [IMIPENEM ANHYDROUS]																				0.12 µg/mL (≈ 0.401 µM)	MIC (Enterobacter cloacae [17]): 8 µg/mL (≈ 26.7 µM); MIC [18]: 0.12 µg/mL (≈ 0.401 µM); MIC (Aeromonas caviae [19]): 2 µg/mL (≈ 6.68 µM); MIC (Aeromonas hydrophila [20]): 0.06 µg/mL (≈ 0.2 µM); MIC (Acinetobacter baumannii): 8 µg/mL (≈ 26.7 µM); MIC (Aeromonas caviae [21]): 0.25 µg/mL (≈ 0.835 µM); MIC (Escherichia coli [22]): 0.06 µg/mL (≈ 0.2 µM); MIC (Pseudomonas aeruginosa [23]): > 8 µg/mL; MIC (Enterobacter cloacae [24]): 0.25 µg/mL (≈ 0.835 µM); MIC (Enterobacter cloacae [25]): 0.25 µg/mL (≈ 0.835 µM); MIC (Klebsiella pneumoniae [26]): 0.12 µg/mL (≈ 0.401 µM); MIC (Escherichia coli [27]): 0.125 µg/mL (≈ 0.418 µM)
O/N=C/c1nccn1-c1ccccc1	17.9 mm	17.7 mm	100 µg/mL (≈ 534 µM)	50 µg/mL (≈ 267 µM)	50 µg/mL (≈ 267 µM)	16.5 mm	16.4 mm	19.5 mm	100 µg/mL (≈ 534 µM)	100 µg/mL (≈ 534 µM)	6.25 µg/mL (≈ 33.4 µM)	50 µg/mL (≈ 267 µM)	10.1 mm	15.8 mm	15.7 mm	25 µg/mL (≈ 134 µM)	17.8 mm	15.4 mm	17.2 mm		
NC[C@H]1O[C@H](O[C@H]2[C@H](O)[C@@H](O[C@H]3O[C@H](CO)[C@@H](O)[C@H](N)[C@H]3O)[C@H](N)C[C@@H]2N)[C@H](N)C[C@@H]1O [TOBRAMYCIN]																				> 32 µg/mL	MIC (Enterobacter cloacae [17]): > 32 µg/mL; MIC [18]: 8 µg/mL (≈ 17.1 µM); MIC (Aeromonas caviae [19]): 32 µg/mL (≈ 68.4 µM); MIC (Aeromonas hydrophila [20]): 16 µg/mL (≈ 34.2 µM); MIC (Escherichia coli [28]): 32 µg/mL (≈ 68.4 µM); MIC (Acinetobacter baumannii): 16 µg/mL (≈ 34.2 µM); MIC (Aeromonas caviae [21]): 32 µg/mL (≈ 68.4 µM); MIC (Escherichia coli [22]): 16 µg/mL (≈ 34.2 µM); MIC (Pseudomonas aeruginosa [23]): 16 µg/mL (≈ 34.2 µM); MIC (Enterobacter cloacae [24]): 32 µg/mL (≈ 68.4 µM); MIC (Enterobacter cloacae [25]): 16 µg/mL (≈ 34.2 µM); MIC (Klebsiella pneumoniae [26]): 2 µg/mL (≈ 4.28 µM); MIC (Escherichia coli [27]): 64 µg/mL (≈ 137 µM)
O=C(O)c1cn(C2CC2)c2cc(N3CCNCC3)c(F)cc2c1=O [CIPROFLOXACIN]																				0.5 µg/mL (≈ 1.51 µM)	MIC (Aeromonas caviae [19]): 1 µg/mL (≈ 3.02 µM); MIC (Aeromonas hydrophila [20]): 2 µg/mL (≈ 6.04 µM); MIC (Acinetobacter baumannii): 0.5 µg/mL (≈ 1.51 µM); MIC (Aeromonas caviae [21]): 0.5 µg/mL (≈ 1.51 µM); MIC (Pseudomonas aeruginosa [23]): > 4 µg/mL; MIC (Klebsiella pneumoniae [26]): 2 µg/mL (≈ 6.04 µM)
Cc1ccc(-n2ccnc2/C=N/O)cc1	15.4 mm	15.7 mm	32 µg/mL (≈ 159 µM)	25 µg/mL (≈ 124 µM)	50 µg/mL (≈ 248 µM)	12.6 mm	20.2 mm	16.3 mm	100 µg/mL (≈ 497 µM)	100 µg/mL (≈ 497 µM)	50 µg/mL (≈ 248 µM)	25 µg/mL (≈ 124 µM)	18.5 mm	10.9 mm	13.8 mm	50 µg/mL (≈ 248 µM)	14.9 mm	14.6 mm	9.3 mm		

From ChEMBL document CHEMBL3091449, “Synthesis and antimicrobial profile of N-substituted imidazolium oximes and their monoquaternary salts against multidrug resistant bacteria” (2013)
